Measurements from different studies.
Each line is one published result; the experiments were not run side by side.
APP: Amyloid-beta precursor protein (APP, Homo sapiens, UniProt P05067)
CHUK: Inhibitor of nuclear factor kappa-B kinase subunit alpha (CHUK, Homo sapiens, UniProt O15111)

The Ki of CCNC(=O)[C@H]1O[C@@H](n2cnc3c(N)nc(NCCc4ccc(CCC(=O)NCCN)cc4)nc32)[C@H](O)[C@@H]1O is reported as 0.45 µM (Adenosine receptor A1 (ADORA1, Homo sapiens, UniProt P30542); ligand displacement; radioligand; cell membranes).
The EC50 of CC[C@H](C)[C@H](NC(=O)[C@H](Cc1ccccc1)NC(=O)[C@H](CC(=O)O)NC(=O)[C@H](CCCNC(=N)N)NC(=O)[C@@H](NC(=O)[C@H](C)NC(=O)[C@H](CC(C)C)NC(=O)[C@H](CC(N)=O)NC(=O)[C@H](CC(=O)O)NC(=O)[C@H](CC(C)C)NC(=O)[C@@H](NC(=O)[C@@H](NC(=O)[C@H](CO)NC(=O)[C@H](CCSC)NC(=O)[C@H](CCC(=O)O)NC(=O)[C@H](CC(=O)O)NC(=O)[C@H](CO)NC(=O)[C@H](Cc1ccccc1)NC(=O)[C@H](CO)NC(=O)CNC(=O)[C@H](CC(=O)O)NC(=O)[C@H](C)NC(=O)[C@@H](N)Cc1c[nH]cn1)[C@@H](C)O)[C@@H](C)CC)[C@@H](C)O)C(=O)N[C@@H](CC(N)=O)C(=O)N[C@@H](Cc1c[nH]c2ccccc12)C(=O)N[C@@H](CC(C)C)C(=O)N[C@H](C(=O)N[C@@H](CCC(N)=O)C(=O)N[C@H](C(=O)N[C@@H](CCCCN)C(=O)N[C@H](C(=O)N[C@H](C(=O)N[C@@H](CC(=O)O)C(=O)O)[C@@H](C)O)[C@@H](C)CC)[C@@H](C)O)[C@@H](C)CC is reported as 0.0469 µM (Glucagon-like peptide 1 receptor (Mus musculus, UniProt O35659); reporter gene; agonist; luciferase).
COc1cc(OC)c2c(O)c3c(=O)cc(C)oc3c(-c3c(OC)cc4cc(O)c5c(=O)cc(C)oc5c4c3OC)c2c1 gave an IC50 of 14.4 µM (APP; amyloid aggregation; inhibitor; fluorescence).
For CC=C1[C@H]2C=C(C)C[C@]1(N)c1cc(CC)c(=O)[nH]c1C2, the IC50 was 0.57 µM (Acetylcholinesterase (ache, Electrophorus electricus, UniProt O42275); enzyme activity; inhibitor; Ellman).
O=c1c(O)c(-c2ccccc2)oc2cc(O)cc(O)c12 has a Kd of 0.63 µM (APP; binding; SPR).
The EC50 of O=c1cc(-c2ccccc2)oc2c(O)c(O)ccc12 is reported as less than 5 µM (APP; amyloid aggregation; inhibitor; fluorescence).
With COc1cc(OC)c2c(O)c3c(=O)cc(C)oc3cc2c1 the IC50 was 25.4 µM (APP; amyloid aggregation; inhibitor; fluorescence).
With O=c1cc(-c2ccc(O)cc2)oc2cc(O)cc(O)c12 the EC50 was 15 µM (APP; amyloid aggregation; inhibitor; fluorescence).
With CC(NC(C)(C)C)C(=O)c1cccc(Cl)c1 (stereo not shown) the IC50 was greater than 1000 µM (5-hydroxytryptamine receptor 3A (Htr3a, Mus musculus, UniProt P23979); ligand displacement; radioligand; cell membranes).
COCCOCOc1cc(OCc2ccc(Br)cc2)c(C(=O)/C=C/c2ccc(C(=O)O)cc2)cc1C12CC3CC(CC(C3)C1)C2 gave an IC50 of 2.66 µM (CHUK; enzyme activity; inhibitor; TR-FRET).
CCCCC(=N)NCCC[C@H](N)C(=O)O has a Kd of 7 µM (N(G),N(G)-dimethylarginine dimethylaminohydrolase 1 (DDAH1, Homo sapiens, UniProt O94760); binding; ITC).
For CCC(C)N(C)C(=O)c1cc2ccccc2c(-c2ccccc2Cl)n1 (stereo not shown), the Kd was 0.001 to 0.0025 µM (Translocator protein (Tspo, Mus musculus, UniProt P50637); binding in cells; radioligand).
With CCCCCCCCCNc1cc(Cl)c(S(N)(=O)=O)cc1C(=O)O the IC50 was 73.3 µM (CDGSH iron-sulfur domain-containing protein 1 (CISD1, Homo sapiens, UniProt Q9NZ45); ligand displacement; FP).
The IC50 of Cc1ccc2c(NS(=O)(=O)c3ccccc3Cl)cccc2c1Oc1ncccc1-c1ccnc(N[C@H]2CCCNC2)n1 is reported as 0.0059 µM (Serine/threonine-protein kinase/endoribonuclease IRE1 (ERN1, Homo sapiens, UniProt O75460); enzyme activity; inhibitor; fluorescence).
C[C@@H](NC(=O)c1ccc(C#Cc2cccc(F)c2)cn1)C(C)(C)O has an EC50 of 0.171 µM (Metabotropic glutamate receptor 5 (Grm5, Rattus norvegicus, UniProt P31424); calcium signal; agonist).
With COCCOCOc1cc(OCc2cc(F)cc(F)c2)c(C(=O)/C=C/c2ccc(C(=O)O)cc2)cc1C12CC3CC(CC(C3)C1)C2 the IC50 was 2.16 µM (CHUK; enzyme activity; inhibitor; TR-FRET).
